Results: ChEMBL document CHEMBL4004787, “Polyoxygenated Cyclohexenes and Other Constituents of Cleistochlamys kirkii Leaves” (J Nat Prod, 2017)
The source made the active and inactive calls. The rule behind the calls is not given here.

Legend:
[1] = tested on: Krebs2; assay: Inhibition of cap/HCV-mediated translation in mouse Krebs2 cell free extract expressing FF/HCV/IRES-Ren mRNA reporter transcript assessed as reduction in luciferase production at 20 uM after 60 mins; assay type: functional
Method in brief: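 Krebs-2 in vitro translation extracts programmed with bicistronic firefly-HCV IRES-Renilla luciferase mRNA. Compounds at 10 mM DMSO stock, diluted to 200 μM in water before addition. Reactions incubated 60 min at 30 °C, then both luciferase activities read. Firefly signal reports cap-dependent translation; Renilla signal reports HCV IRES translation.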

[2] = tested on: Plasmodium falciparum; assay: Growth inhibition of chloroquine-sensitive Plasmodium falciparum 3D7 infected in human RBC at 40 uM after 72 hrs by DAPI staining based confocal microscopic method relative to control; assay type: functional; details: 3D7, 72 h, read-out: GI
[3] = tested on: MDA-MB-231; assay: Growth inhibition of human MDA-MB-231 cells after 72 hrs by alamar blue assay; assay type: functional, cell-based; details: MDA-MB-231, 72 h
Method in brief: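 MDA-MB-231 cells grown in DMEM with 10% FBS, 2 mM L-glutamine, penicillin and streptomycin at 37 °C, 5% CO2. Seeded at 10 000 cells/well, preincubated 24 h, then exposed to 100−0.1 μg/mL for 72 h; vehicle 0.1% or 1.0% DMSO. Alamar Blue read by absorbance at 570 nm (600 nm reference). Six replicates, expressed as % of vehicle control.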

[4] = Growth inhibition of HEK293 cells at 20 uM after 72 hrs by PrestoBlue staining based fluorescence assay relative to control; assay type: cell-based; details: human, read-out: GI
[5] = Selectivity index, ratio of growth inhibitory effect against HEK293 cells at 20 uM to IC50 for chloroquine-sensitive Plasmodium falciparum 3D7 infected in human RBC; assay type: toxicity, cell-based; details: HEK293 cells versus Plasmodium falciparum 3D7 in human RBC, read-out: Selectivity Index
[6] = tested on: Plasmodium falciparum; assay: Antimalarial activity against chloroquine-sensitive Plasmodium falciparum 3D7 infected in human RBC after 72 hrs by DAPI staining based confocal microscopic method; assay type: functional; details: 3D7, 72 h
Method in brief: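 Triplicate runs, n = 3. Percent inhibition plotted against log dose, and IC50 fitted by nonlinear regression with variable slope. An initial single-point screen was run at 20 μM final concentration.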

[7] = tested on: Plasmodium falciparum; assay: Antimalarial activity against chloroquine-resistant Plasmodium falciparum Dd2 infected in human RBC after 72 hrs by DAPI staining based confocal microscopic method; assay type: functional; details: Dd2, 72 h
Method in brief: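 Triplicate runs, n = 3. Percent inhibition plotted against log dose, and IC50 fitted by nonlinear regression with variable slope. […] An initial single-point screen was run at 20 μM final concentration.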

[8] = tested on: HEK293; assay: Growth inhibition of HEK293 cells after 72 hrs by PrestoBlue staining based fluorescence assay; assay type: cell-based; details: Homo sapiens, HEK293, 72 h
Method in brief: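 HEK293 cytotoxicity IC50s: percent inhibition plotted against log dose and fitted by nonlinear regression (variable slope). Experiments run in triplicate (n = 3).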

[9] = tested on: Plasmodium falciparum; assay: Growth inhibition of chloroquine-sensitive Plasmodium falciparum 3D7 infected in human RBC at 20 uM after 72 hrs by DAPI staining based confocal microscopic method relative to control; assay type: functional; details: 3D7, 72 h, read-out: GI
[10] = Selectivity index, ratio of IC50 for HEK293 cells to IC50 for chloroquine-sensitive Plasmodium falciparum 3D7 infected in human RBC; assay type: toxicity; details: HEK293 cells versus Plasmodium falciparum 3D7 in human RBC, read-out: Ratio IC50
Method in brief: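 Selectivity index computed as the HEK293 IC50 divided by the P. falciparum 3D7 IC50, compared against puromycin as a nonselective standard.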

[11] = tested on: Plasmodium falciparum; assay: Growth inhibition of chloroquine-resistant Plasmodium falciparum Dd2 infected in human RBC at 40 uM after 72 hrs by DAPI staining based confocal microscopic method relative to control; assay type: functional; details: Dd2, 72 h, read-out: GI
Method in brief: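 Percentage growth inhibition was read at 40 μM, a single concentration. The value is the mean of at least two independent measurements.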

[12] = Growth inhibition of HEK293 cells at 40 uM after 72 hrs by PrestoBlue staining based fluorescence assay relative to control; assay type: cell-based; details: human, read-out: GI

| IC50 [3] [nM] | SMILES | inhibition [1] | inhibition of growth at 40 µM [2] [%] | IC50 [6] [nM] | also measured |
| --- | --- | --- | --- | --- | --- |
| 2700 | CC(=O)O[C@H]1C=C[C@H](O)[C@@](O)(COC(=O)c2ccccc2)[C@@H]1OC(C)=O | inactive | 54 |  |  |
|  | C[C@H]1[C@@H](O)O[C@@H]2O[C@@]3(C)CC[C@H]4[C@H](C)CC[C@@H]1[C@@]24OO3 [ARTENIMOL] |  |  | 0.11 | inhibition at 72 h, 20 µM [4]: 50%; selectivity ratio at 20 µM [5]: > 22; IC50 [7]: 0.15 nM |
| 90 | O=C(OCc1cc(O)ccc1O)c1ccccc1 |  | 67 |  |  |
|  | CC(=O)OC[C@]1(O)[C@H](OC(=O)c2ccccc2)C=C[C@@H](OC(C)=O)[C@@H]1O | inactive |  |  |  |
|  | COc1ccc2nc3cc(Cl)ccc3c(Nc3cc(CN4CCCC4)c(O)c(CN4CCCC4)c3)c2n1 [PYRONARIDINE] |  |  |  | IC50 [8]: 1800 nM; selectivity ratio [10]: 494 |
|  | COc1ccc(C[C@H](N)C(=O)N[C@H]2[C@@H](O)[C@H](n3cnc4c(N(C)C)ncnc43)O[C@@H]2CO)cc1 [PUROMYCIN] |  |  | 23 | selectivity ratio [10]: 15.9 |
|  | CC(=O)O[C@H](/C=C1/C=CC(=O)O1)COC(=O)c1ccccc1 | inactive |  | 6670 | inhibition of growth at 40 µM [11]: 100%; inhibition at 72 h, 40 µM [12]: 100%; inhibition of growth at 20 µM [9]: ≥ 90% |
|  | C[C@H]1[C@H](OC(=O)CCC(=O)O)O[C@@H]2O[C@@]3(C)CC[C@H]4[C@H](C)CC[C@@H]1[C@@]24OO3 [ARTESUNATE] |  |  | 0.48 | inhibition at 72 h, 20 µM [4]: 75%; selectivity ratio at 20 µM [5]: > 22 |
| 2100 | CC(=O)O[C@@H]1C=C[C@@H](OC(=O)c2ccccc2)[C@@](O)(COC(=O)c2ccccc2)[C@H]1OC(C)=O | inactive | 99 |  |  |
| 8200 | O=Cc1cccc(O)c1 [3-HYDROXYBENZALDEHYDE] | inactive | 25 |  |  |
|  | CC(=O)O[C@H](OC(=O)c1ccccc1)[C@@]12C=C[C@@H](c3ccc(C=O)cc31)[C@H](O)[C@H]2OC(C)=O |  | 98 |  |  |
| 240 | O=C1C=C/C(=C/[C@@H](O)COC(=O)c2ccccc2)O1 |  | 92 |  |  |
| 120 | CC(=O)O[C@H]1C=C[C@H](Cl)[C@@](O)(COC(=O)c2ccccc2)[C@@H]1O | inactive | 72 |  |  |
|  | CCc1nc(N)nc(N)c1-c1ccc(Cl)cc1 [PYRIMETHAMINE] |  |  |  | IC50 [8]: 4200 nM |
| 450 | CC(=O)O[C@H]1C=C[C@H](Cl)[C@](O)(COC(=O)c2ccccc2)[C@@H]1O | inactive | 95 |  |  |

| SMILES | IC50 [3] [nM] | inhibition [1] | inhibition of growth at 40 µM [2] [%] | IC50 [6] [nM] | also measured |
| --- | --- | --- | --- | --- | --- |
| CC(=O)O[C@@H]1C=C[C@H](O)[C@@H](O)/C1=C/OC(=O)c1ccccc1 | 30 | inactive |  | 200 | IC50 [8]: 2700 nM; inhibition of growth at 20 µM [9]: ≥ 90%; IC50 [7]: 480 nM; selectivity ratio [10]: 14 |
| CC(=O)OC(OC(=O)c1ccccc1)C1=CC=C[C@H](O)[C@H]1OC(C)=O (stereo partly drawn) | 290 |  |  | 1200 | IC50 [8]: 3600 nM; inhibition of growth at 20 µM [9]: ≥ 90%; IC50 [7]: 2200 nM; selectivity ratio [10]: 3 |
| CC(=O)O[C@@H]1C=C[C@H](O)[C@@H](OC(C)=O)/C1=C/OC(=O)c1ccccc1 | 290 | inactive |  | 620 | IC50 [8]: 2400 nM; inhibition of growth at 20 µM [9]: ≥ 90%; IC50 [7]: 3400 nM; selectivity ratio [10]: 4 |
